{"source": "ChEMBL document CHEMBL1129430", "about": "“Synthesis and transporter binding properties of 3 beta-(4'-alkyl-, 4'-alkenyl-, and 4'-alkynylphenyl)nortropane-2 beta-carboxylic acid methyl esters: serotonin transporter selective analogs” (J Med Chem, 1996)", "key": {"[1]": {"target": "Sodium-dependent dopamine transporter (Rattus norvegicus, UniProt P23977)", "sequence (P23977 whole entry)": "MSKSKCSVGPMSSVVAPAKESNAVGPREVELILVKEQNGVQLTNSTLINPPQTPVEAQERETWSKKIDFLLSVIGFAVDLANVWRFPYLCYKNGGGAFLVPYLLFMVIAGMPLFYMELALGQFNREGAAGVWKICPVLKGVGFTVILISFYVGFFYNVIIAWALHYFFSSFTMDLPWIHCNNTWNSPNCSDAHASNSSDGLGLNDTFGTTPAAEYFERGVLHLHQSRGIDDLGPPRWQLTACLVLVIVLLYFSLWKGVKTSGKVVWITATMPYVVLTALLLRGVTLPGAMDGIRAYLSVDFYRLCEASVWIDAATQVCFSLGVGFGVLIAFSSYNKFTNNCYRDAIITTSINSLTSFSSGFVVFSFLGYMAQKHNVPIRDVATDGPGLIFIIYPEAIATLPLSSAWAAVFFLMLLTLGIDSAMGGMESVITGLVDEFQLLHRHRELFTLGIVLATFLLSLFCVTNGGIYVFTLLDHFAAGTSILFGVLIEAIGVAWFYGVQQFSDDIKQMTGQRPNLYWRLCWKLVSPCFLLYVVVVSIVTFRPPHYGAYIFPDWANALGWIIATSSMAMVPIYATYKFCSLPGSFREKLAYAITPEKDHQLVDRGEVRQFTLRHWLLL", "experiment": "Inhibition of [3H]WIN-35428 binding to the dopamine transporter in rat striata."}, "[2]": {"target": "Norepinephrine transporter (Rattus norvegicus, UniProt Q9WTR4)", "sequence (Q9WTR4 whole entry)": "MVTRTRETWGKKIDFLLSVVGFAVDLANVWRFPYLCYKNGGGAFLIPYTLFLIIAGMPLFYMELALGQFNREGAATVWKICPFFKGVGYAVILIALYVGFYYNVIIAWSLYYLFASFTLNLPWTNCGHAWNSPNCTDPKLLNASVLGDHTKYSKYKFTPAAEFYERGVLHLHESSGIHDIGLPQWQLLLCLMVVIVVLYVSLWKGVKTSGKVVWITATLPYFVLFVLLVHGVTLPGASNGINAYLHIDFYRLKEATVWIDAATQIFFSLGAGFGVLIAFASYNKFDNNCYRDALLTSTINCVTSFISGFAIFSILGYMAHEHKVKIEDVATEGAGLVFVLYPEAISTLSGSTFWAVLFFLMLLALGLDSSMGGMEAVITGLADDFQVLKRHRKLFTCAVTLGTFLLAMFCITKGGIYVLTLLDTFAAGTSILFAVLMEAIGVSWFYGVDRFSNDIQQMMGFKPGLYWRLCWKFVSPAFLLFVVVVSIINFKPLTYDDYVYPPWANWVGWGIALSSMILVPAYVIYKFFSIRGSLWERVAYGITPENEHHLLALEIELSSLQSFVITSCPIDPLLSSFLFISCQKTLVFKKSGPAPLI", "experiment": "Inhibition of [3H]nisoxetine binding to the norepinephrine transporter in rat midbrain."}, "[3]": {"target": "Sodium-dependent serotonin transporter (Rattus norvegicus, UniProt P31652)", "sequence (P31652 whole entry)": "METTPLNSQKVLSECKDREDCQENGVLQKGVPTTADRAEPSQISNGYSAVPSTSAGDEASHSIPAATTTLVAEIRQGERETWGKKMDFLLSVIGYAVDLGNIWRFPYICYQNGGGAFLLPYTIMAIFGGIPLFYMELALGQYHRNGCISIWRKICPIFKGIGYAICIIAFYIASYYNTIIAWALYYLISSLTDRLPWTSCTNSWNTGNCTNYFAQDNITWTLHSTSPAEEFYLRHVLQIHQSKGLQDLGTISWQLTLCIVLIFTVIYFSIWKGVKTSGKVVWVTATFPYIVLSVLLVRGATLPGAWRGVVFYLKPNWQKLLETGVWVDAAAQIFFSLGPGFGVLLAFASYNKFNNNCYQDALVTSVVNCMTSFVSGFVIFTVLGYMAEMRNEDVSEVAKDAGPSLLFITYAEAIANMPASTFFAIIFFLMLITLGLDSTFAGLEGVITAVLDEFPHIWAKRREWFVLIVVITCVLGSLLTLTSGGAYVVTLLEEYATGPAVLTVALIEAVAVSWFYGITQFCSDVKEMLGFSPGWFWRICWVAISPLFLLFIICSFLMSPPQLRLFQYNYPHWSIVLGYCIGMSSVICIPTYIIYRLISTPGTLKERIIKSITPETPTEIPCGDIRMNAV", "experiment": "Inhibition of [3H]paroxetine binding to serotonin transporter in rat frontal cortex", "format": "tissue-based"}, "[4]": {"target": "Monoamine transporters; Norepinephrine & serotonin (Rattus norvegicus) (UniProt P31652+Q9WTR4)", "experiment": "Selectivity for norepinephrine and serotonin transporters", "format": "protein assay", "in_short": "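The NE/5-HT IC50 ratio is derived from IC50 values from two binding assays in rat brain. One is [3H]nisoxetine binding in midbrain (NE transporter). The other is [3H]paroxetine binding in frontal cortex (5-HT transporter).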"}, "[5]": {"target": "Monoamine transporters; serotonin & dopamine (Rattus norvegicus) (UniProt P31652+P23977)", "sequence (P23977 whole entry, looked up)": "as the sequence (P23977 whole entry) above", "sequence (P31652 whole entry, looked up)": "as the sequence (P31652 whole entry) above", "experiment": "Selectivity for dopamine and serotonin transporters", "format": "protein assay"}}}
{"smiles": "CC#Cc1ccc(C2CC3CCC(N3)C2C(=O)OC)cc1", "note": "(stereo not given)", "values": [{"measurement": "IC50", "setting": "[1]", "value": 6.11, "unit": "nM"}, {"measurement": "IC50", "setting": "[2]", "value": 116, "unit": "nM"}, {"measurement": "IC50", "setting": "[3]", "value": 3.16, "unit": "nM"}, {"measurement": "Ratio", "setting": "[4]", "value": 37}, {"measurement": "Ratio", "setting": "[5]", "value": 1.93}]}
{"smiles": "C/C=C\\c1ccc(C2CC3CCC(C2C(=O)OC)N3C)cc1", "note": "(stereo not given)", "values": [{"measurement": "IC50", "setting": "[1]", "value": 15, "unit": "nM"}, {"measurement": "IC50", "setting": "[2]", "value": 2800, "unit": "nM"}, {"measurement": "IC50", "setting": "[3]", "value": 7.09, "unit": "nM"}, {"measurement": "Ratio", "setting": "[4]", "value": 395}, {"measurement": "Ratio", "setting": "[5]", "value": 2.1}]}
{"smiles": "COC(=O)C1C2CCC(CC1c1ccc(C(C)C)cc1)N2", "note": "(stereo not given)", "values": [{"measurement": "IC50", "setting": "[1]", "value": 320, "unit": "nM"}, {"measurement": "Ratio", "setting": "[4]", "value": 21}]}
{"smiles": "C=C(C)c1ccc(C2CC3CCC(C2C(=O)OC)N3C)cc1", "note": "(stereo not given)", "values": [{"measurement": "IC50", "setting": "[1]", "value": 14.1, "unit": "nM"}, {"measurement": "IC50", "setting": "[2]", "value": 1330, "unit": "nM"}, {"measurement": "Ratio", "setting": "[4]", "value": 425}, {"measurement": "Ratio", "setting": "[5]", "value": 4.6}]}
{"smiles": "CCc1ccc(C2CC3CCC(N3)C2C(=O)OC)cc1", "note": "(stereo not given)", "values": [{"measurement": "IC50", "setting": "[1]", "value": 49.9, "unit": "nM"}, {"measurement": "IC50", "setting": "[2]", "value": 122, "unit": "nM"}, {"measurement": "Ratio", "setting": "[4]", "value": 15}, {"measurement": "Ratio", "setting": "[5]", "value": 6.1}]}
{"smiles": "C/C=C\\c1ccc(C2CC3CCC(N3)C2C(=O)OC)cc1", "note": "(cis isomer)", "values": [{"measurement": "IC50", "setting": "[1]", "value": 31.6, "unit": "nM"}, {"measurement": "IC50", "setting": "[2]", "value": 147, "unit": "nM"}, {"measurement": "IC50", "setting": "[3]", "value": 1.15, "unit": "nM"}, {"measurement": "Ratio", "setting": "[4]", "value": 128}, {"measurement": "Ratio", "setting": "[5]", "value": 28}]}
{"smiles": "C#Cc1ccc(C2CC3CCC(N3)C2C(=O)OC)cc1", "note": "(stereo not given)", "values": [{"measurement": "IC50", "setting": "[1]", "value": 1.24, "unit": "nM"}, {"measurement": "IC50", "setting": "[2]", "value": 21.8, "unit": "nM"}, {"measurement": "IC50", "setting": "[3]", "value": 1.59, "unit": "nM"}, {"measurement": "Ratio", "setting": "[4]", "value": 13.7}, {"measurement": "Ratio", "setting": "[5]", "value": 0.78}]}
{"smiles": "C=CCc1ccc(C2CC3CCC(C2C(=O)OC)N3C)cc1", "note": "(stereo not given)", "values": [{"measurement": "IC50", "setting": "[1]", "value": 32.8, "unit": "nM"}, {"measurement": "IC50", "setting": "[2]", "value": 2480, "unit": "nM"}, {"measurement": "IC50", "setting": "[3]", "value": 28.4, "unit": "nM"}, {"measurement": "Ratio", "setting": "[4]", "value": 87}, {"measurement": "Ratio", "setting": "[5]", "value": 1.16}]}
{"smiles": "CC#Cc1ccc(C2CC3CCC(C2C(=O)OC)N3C)cc1", "note": "(stereo not given)", "values": [{"measurement": "IC50", "setting": "[1]", "value": 2.37, "unit": "nM"}, {"measurement": "IC50", "setting": "[2]", "value": 820, "unit": "nM"}, {"measurement": "Ratio", "setting": "[4]", "value": 52}, {"measurement": "Ratio", "setting": "[5]", "value": 0.15}]}
{"smiles": "C/C=C/c1ccc(C2CC3CCC(C2C(=O)OC)N3C)cc1", "note": "(stereo not given)", "values": [{"measurement": "IC50", "setting": "[1]", "value": 5.29, "unit": "nM"}, {"measurement": "IC50", "setting": "[2]", "value": 1590, "unit": "nM"}, {"measurement": "Ratio", "setting": "[4]", "value": 140}, {"measurement": "Ratio", "setting": "[5]", "value": 0.46}]}
{"smiles": "COC(=O)[C@@H]1C2CCC(C[C@@H]1OC(=O)c1ccccc1)N2", "note": "(stereo not given in full)", "values": [{"measurement": "IC50", "setting": "[1]", "value": 206, "unit": "nM"}, {"measurement": "IC50", "setting": "[2]", "value": 139, "unit": "nM"}, {"measurement": "IC50", "setting": "[3]", "value": 127, "unit": "nM"}, {"measurement": "Ratio", "setting": "[4]", "value": 1.1}, {"measurement": "Ratio", "setting": "[5]", "value": 1.6}]}
{"smiles": "C#Cc1ccc(C2CC3CCC(C2C(=O)OC)N3C)cc1", "note": "(stereo not given)", "values": [{"measurement": "IC50", "setting": "[1]", "value": 1.2, "unit": "nM"}, {"measurement": "IC50", "setting": "[2]", "value": 83.2, "unit": "nM"}, {"measurement": "IC50", "setting": "[3]", "value": 4.4, "unit": "nM"}, {"measurement": "Ratio", "setting": "[4]", "value": 19}, {"measurement": "Ratio", "setting": "[5]", "value": 0.27}]}
{"smiles": "CCCc1ccc(C2CC3CCC(C2C(=O)OC)N3C)cc1", "note": "(stereo not given)", "values": [{"measurement": "IC50", "setting": "[1]", "value": 68.5, "unit": "nM"}, {"measurement": "IC50", "setting": "[2]", "value": 3920, "unit": "nM"}, {"measurement": "Ratio", "setting": "[4]", "value": 56}, {"measurement": "Ratio", "setting": "[5]", "value": 0.97}]}
{"smiles": "C=CCc1ccc(C2CC3CCC(N3)C2C(=O)OC)cc1", "note": "(stereo not given)", "values": [{"measurement": "IC50", "setting": "[1]", "value": 56.5, "unit": "nM"}, {"measurement": "IC50", "setting": "[2]", "value": 89.7, "unit": "nM"}, {"measurement": "IC50", "setting": "[3]", "value": 6.2, "unit": "nM"}, {"measurement": "Ratio", "setting": "[4]", "value": 15}, {"measurement": "Ratio", "setting": "[5]", "value": 9.1}]}
{"smiles": "C=Cc1ccc(C2CC3CCC(N3)C2C(=O)OC)cc1", "note": "(stereo not given)", "values": [{"measurement": "IC50", "setting": "[1]", "value": 1.73, "unit": "nM"}, {"measurement": "IC50", "setting": "[2]", "value": 14.9, "unit": "nM"}, {"measurement": "Ratio", "setting": "[4]", "value": 6.6}, {"measurement": "Ratio", "setting": "[5]", "value": 0.77}]}
{"smiles": "C=C(C)c1ccc(C2CC3CCC(N3)C2C(=O)OC)cc1", "note": "(stereo not given)", "values": [{"measurement": "IC50", "setting": "[1]", "value": 23, "unit": "nM"}, {"measurement": "IC50", "setting": "[2]", "value": 144, "unit": "nM"}, {"measurement": "IC50", "setting": "[3]", "value": 0.6, "unit": "nM"}, {"measurement": "Ratio", "setting": "[4]", "value": 240}, {"measurement": "Ratio", "setting": "[5]", "value": 38}]}
{"smiles": "CCCc1ccc(C2CC3CCC(N3)C2C(=O)OC)cc1", "note": "(stereo not given)", "values": [{"measurement": "IC50", "setting": "[1]", "value": 212, "unit": "nM"}, {"measurement": "IC50", "setting": "[2]", "value": 532, "unit": "nM"}, {"measurement": "IC50", "setting": "[3]", "value": 26, "unit": "nM"}, {"measurement": "Ratio", "setting": "[4]", "value": 21}, {"measurement": "Ratio", "setting": "[5]", "value": 8.2}]}
{"smiles": "COC(=O)C1C(c2ccc(C(C)C)cc2)CC2CCC1N2C", "note": "(stereo not given)", "values": [{"measurement": "IC50", "setting": "[1]", "value": 597, "unit": "nM"}, {"measurement": "IC50", "setting": "[2]", "value": 75000, "unit": "nM"}, {"measurement": "IC50", "setting": "[3]", "value": 191, "unit": "nM"}, {"measurement": "Ratio", "setting": "[4]", "value": 392}, {"measurement": "Ratio", "setting": "[5]", "value": 3.1}]}
{"smiles": "CCc1ccc(C2CC3CCC(C2C(=O)OC)N3C)cc1", "note": "(stereo not given)", "values": [{"measurement": "IC50", "setting": "[1]", "value": 55, "unit": "nM"}, {"measurement": "IC50", "setting": "[2]", "value": 4030, "unit": "nM"}, {"measurement": "Ratio", "setting": "[4]", "value": 142}, {"measurement": "Ratio", "setting": "[5]", "value": 1.9}]}
{"smiles": "C/C=C/c1ccc(C2CC3CCC(N3)C2C(=O)OC)cc1", "note": "(trans isomer)", "values": [{"measurement": "IC50", "setting": "[1]", "value": 28.6, "unit": "nM"}, {"measurement": "IC50", "setting": "[2]", "value": 54, "unit": "nM"}, {"measurement": "IC50", "setting": "[3]", "value": 1.3, "unit": "nM"}, {"measurement": "Ratio", "setting": "[4]", "value": 42}, {"measurement": "Ratio", "setting": "[5]", "value": 22}]}
{"smiles": "C=Cc1ccc(C2CC3CCC(C2C(=O)OC)N3C)cc1", "note": "(stereo not given)", "values": [{"measurement": "IC50", "setting": "[1]", "value": 1.24, "unit": "nM"}, {"measurement": "IC50", "setting": "[2]", "value": 78, "unit": "nM"}, {"measurement": "IC50", "setting": "[3]", "value": 9.5, "unit": "nM"}, {"measurement": "Ratio", "setting": "[4]", "value": 8.2}, {"measurement": "Ratio", "setting": "[5]", "value": 0.13}]}
